# From ChEMBL document CHEMBL1135605, “Preparation and characterization of platinum(II) and (IV) complexes of 1,3-diaminepropane and 1,4-diaminebutane: circumvention of cisplatin resistance and DNA interstrand cross-link formation in CH1cisR ovarian tumor cells” (J Med Chem, 2002)
# How the values were obtained:
# [1] = tested on: A2780; assay: Compound was evaluated against human Ovarian carcinoma cell line A2780cisR; assay type: functional, cell-based
# Outline: (§1)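 MTT cell survival assay. Compounds dissolved in 10 mM NaClO4 in distilled water, with 1 mg/mL stocks freshly prepared. Final concentrations 0–200 μM added to the cultures. Survival read 24 h later by absorbance at 520 nm. IC50 (concentration giving 50% cell killing) taken from % survival vs concentration curves. Run in quadruplicate.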
# [2] = tested on: A2780; assay: Compound was evaluated against human Ovarian carcinoma cell line A2780; assay type: functional, cell-based; outline: as §1
# [3] = tested on: CH1; assay: Compound was evaluated against human Ovarian carcinoma cell line CH1; assay type: functional, cell-based; outline: as §1
# [4] = tested on: PAM212; assay: Compound was evaluated against normal Pam 212 cell line; assay type: functional, cell-based, Mus musculus; outline: as §1
# [5] = tested on: PAM212; assay: Compound was evaluated against transformed murine keratinocytes Pam 212-ras cell line; assay type: functional, cell-based, Mus musculus; outline: as §1
# [6] = tested on: CH1; assay: Compound was evaluated against human Ovarian carcinoma cell line CH1cisR; assay type: functional, cell-based; outline: as §1
Substance,IC50 [1] [µM],IC50 [2] [µM],IC50 [3] [µM],IC50 [5] [µM],IC50 [6] [µM],IC50 [4] [µM]
"Cis-[Pt(1,3-diaminebutane)2(OH)2] 1,1-cyclobutanedicarboxylate",> 200,> 200,> 200,> 200,> 200,> 200
"Cis-[Pt(1,3-diaminebutane)2] 1,1-cyclobutanedicarboxylate",> 200,> 200,> 200,> 200,> 200,> 200
"Cis-[Pt(1,3-diaminepropane)2(O-Glutarate)2]",> 200,> 200,> 200,> 200,> 200,> 200
"Cis-[Pt(1,3-diaminepropane)2(O-Maleate)2]",> 200,> 200,> 200,> 200,> 200,> 200
"Cis-[Pt(1,3-diaminepropane)2(O-Succinate)2]",> 200,> 200,> 200,> 200,> 200,> 200
"Cis-[Pt(1,3-diaminepropane)2(OH)2] 1,1-cyclobutanedicarboxylate",> 200,> 200,> 200,> 200,> 200,> 200
"Cis-[Pt(1,3-diaminepropane)2] 1,1-cyclobutanedicarboxylate",> 200,> 200,> 200,> 200,> 200,> 200

# Now from value to substance, other results behind:
IC50 [1] [µM],IC50 [2] [µM],IC50 [3] [µM],IC50 [5] [µM],IC50 [6] [µM],Substance,IC50 [4] [µM]
178,18,52,> 200,185,CARBOPLATIN,> 200
36,2,6,72,25,CISPLATIN,44
> 200,> 200,> 200,> 200,> 200,"Cis-[Pt(1,3-diaminebutane)2(O-Succinate)2]",> 200
0.74,0.32,3.3,42,6,"Cis-[Pt(1,3-diaminebutane) 1,1-cyclobutanedicarboxylate]",100
1,0.3,4.5,64,8,"Cis-[Pt(1,3-diaminepropane) 1,1-cyclobutanedicarboxylate]",85
